The results in this text go back to ChEMBL document CHEMBL5344453, “Selective Recognition of c-KIT 1 G-Quadruplex by Structural Tuning of Heteroaromatic Scaffolds and Side Chains” (ACS Med Chem Lett, 2024).

Structures are written as SMILES.

The inhibition is the share of the control response that was lost under treatment. As usually defined, the ΔTm is the change in melting temperature against a reference sample.

For test [1], the system named is K562. The test is described as follows: Attenuation of proto-oncogene expression in human c-KIT-positive K562 cells assessed as reduction in c-MYC oncogene expression at 2 uM measured after 24 hrs by qRT-PCR analysis relative to control. Format: functional. In a few lines:
(§1)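 K562 leukemia cells treated for 24 h. c-KIT, c-MYC and BCL-2 mRNA measured by qRT-PCR, with each gene normalized to 18s housekeeping gene expression. Reduction expressed relative to untreated cells.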
A general note: Real-time PCR tracks product formation cycle by cycle.

Test [2] in a line: Reduction of c-KIT oncogene expression in human K562 cells transfected with c-KIT plasmid construct assessed as reduction in luciferase expression at 4 uM measured after 36 hrs by luciferase reporter assay. Format: functional. Summed up: (§2)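 K562 cells transfected with luciferase-expressing plasmids carrying the promoter G-quadruplex sequence of c-KIT, c-MYC or BCL-2, then ligand-treated. Relative luciferase expression measured.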
A general note: Reporter assays use an easily measured gene product as a stand-in for the process of interest.

Test [3] has as its system K562. The test is described as follows: Attenuation of proto-oncogene expression in human c-KIT-positive K562 cells assessed as reduction in BCL-2oncogene expression at 4 uM measured after 24 hrs by qRT-PCR analysis relative to control. Format: functional. In a few lines:
as §1

Test [4] deals with K562. Briefly: Attenuation of proto-oncogene expression in human c-KIT-positive K562 cells assessed as reduction in c-KIT oncogene expression at 2 uM measured after 24 hrs by qRT-PCR analysis relative to control. Format: functional. Summed up: as §1
Test [5] deals with K562. The test is described as follows: Induction of DNA damage in human K562 cells assessed as cells exhibiting DNA damage at 11 uM incubated for 24 hrs by DNA damage assay (reference value: 10.8%). Format: functional.
Test [6] is described as follows: Reduction of c-KIT oncogene expression in human K562 cells transfected with c-KIT plasmid construct assessed as reduction in luciferase expression at 2 uM measured after 36 hrs by luciferase reporter assay. Format: functional. In a few lines: as §2
A short description of test [7]: Reduction of c-KIT protein expression in human K562 cells at 2 uM measured after 24 hrs by Western blotting analysis relative to control. Format: functional. In a few lines: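 Lysates of treated K562 cells probed by Western blot for c-KIT protein, with GAPDH as housekeeping reference.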
Background: Immunoblotting shows a protein as a band on a membrane.

Test [8] can be described thus: Reduction of c-MYC oncogene expression in human K562 cells transfected with c-MYC plasmid construct assessed as reduction in luciferase expression at 4 uM measured after 36 hrs by luciferase reporter assay. Format: functional. Summed up: as §2
Test [9] in a line: Reduction of BCL-2 oncogene expression in human K562 cells transfected with BCL-2 plasmid construct assessed as reduction in luciferase expression at 2 uM measured after 36 hrs by luciferase reporter assay. Format: functional. Summed up: as §2
The nature of test [10]: Reduction of BCL-2 oncogene expression in human K562 cells transfected with BCL-2 plasmid construct assessed as reduction in luciferase expression at 4 uM measured after 36 hrs by luciferase reporter assay. Format: functional. In a few lines:
as §2

Test [11] relates to K562. Briefly: Attenuation of proto-oncogene expression in human c-KIT-positive K562 cells assessed as reduction in c-KIT oncogene expression at 4 uM measured after 24 hrs by qRT-PCR analysis relative to control. Format: functional. Summed up: as §1
In test [12] the test system is K562. Briefly: Induction of DNA damage in human K562 cells assessed as cells exhibiting DNA damage at 5.5 uM incubated for 24 hrs by DNA damage assay (reference value: 10.8%). Format: functional.
The nature of test [13]: Reduction of c-MYC oncogene expression in human K562 cells transfected with c-MYC plasmid construct assessed as reduction in luciferase expression at 2 uM measured after 36 hrs by luciferase reporter assay. Format: functional. In a few lines:
as §2

For test [14], the system named is K562. Briefly: Attenuation of proto-oncogene expression in human c-KIT-positive K562 cells assessed as reduction in BCL-2oncogene expression at 2 uM measured after 24 hrs by qRT-PCR analysis relative to control. Format: functional. Summed up:
as §1

Test [15] deals with Quadruplex DNA. Briefly: Stabilization of G-quadruplex BCL2 5-FAM-AGGGGCGGGCGCGGGAGGAAGGGGGCGGGAGCGGGGCTG-TAMRA-3 (unknown origin) assessed as change in melting temperature at 1 uM incubated for 1 hr in dark condition by FRET-based melting assay. Format: nucleic-acid assay. In a few lines: (§3)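 FRET melting of dual-fluorophore-tagged oligonucleotides (200 nM) in 60 mM potassium cacodylate buffer, pH 7.4, with ligand at 1 μM; ΔTm taken against the ligand-free oligonucleotide Tm as control.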

In test [16] the test system is Quadruplex DNA. Briefly: Stabilization of calf thymus […] ds DNA 5-FAM-CAATCGGATCGAATTCGATCCGATTG-TAMRA-3 assessed as change in melting temperature at 1 uM incubated for 1 hr in dark condition by FRET-based melting assay. Format: nucleic-acid assay. As to conditions: Bos taurus. In a few lines: as §3
Test [17] concerns Quadruplex DNA. The test is described as follows: Stabilization of G-quadruplex VEGF 5-FAM-CGGGGCGGGCCGGGGGCGGGGT-TAMRA-3 (unknown origin) assessed as change in melting temperature at 1 uM incubated for 1 hr in dark condition by FRET-based melting assay. Format: nucleic-acid assay. Summed up:
as §3

Test [18] concerns Quadruplex DNA. Briefly: Stabilization of G-quadruplex c-KIT1 5-FAM-GGGAGGGCGCTGGGAGGAGGG-TAMRA-3 (unknown origin) assessed as change in melting temperature at 1 uM incubated for 1 hr in dark condition by FRET-based melting assay. Format: nucleic-acid assay. Summed up: as §3
Test [19] has as its system Quadruplex DNA. Briefly: Stabilization of G-quadruplex c-KIT2 5-FAM-GGGCGGGCGCGAGGGAGGGG-TAMRA-3 (unknown origin) assessed as change in melting temperature at 1 uM incubated for 1 hr in dark condition by FRET-based melting assay. Format: nucleic-acid assay. Summed up:
as §3

Test [20] relates to Quadruplex DNA. Briefly: Stabilization of G-quadruplex h-TELO 5-FAM-TTGGGTTAGGGTTAGGGTTAGGGA-TAMRA-3 (unknown origin) assessed as change in melting temperature at 1 uM incubated for 1 hr in dark condition by FRET-based melting assay. Format: nucleic-acid assay. In a few lines: as §3
Test [21] relates to Quadruplex DNA. Briefly: Stabilization of G-quadruplex c-MYC 5-FAM-TGGGGAGGGTGGGGAGGGTGGGGAAGG-TAMRA- 3 (unknown origin) assessed as change in melting temperature at 1 uM incubated for 1 hr in dark condition by FRET-based melting assay. Format: nucleic-acid assay. Summed up: as §3

Consider `C[n+]1ccc(-c2c3nc(c(-c4cc[n+](C)cc4)c4ccc([nH]4)c(-c4cc[n+](C)cc4)c4nc(c(-c5cc[n+](C)cc5)c5ccc2[nH]5)C=C4)C=C3)cc1.[Cl-].[Cl-].[Cl-].[Cl-]` [TMPYP4 CHLORIDE], for which the inhibition at 2 µM in test [1] was 11%; in test [4] it was 30%; in test [6] it was 20.1%; in test [7], 10%; in test [9], 20.7%; in test [13], 24.4%. In addition, the inhibition at 2 µM in test [14] was 37%. Besides, the inhibition at 4 µM in test [2] turned out to be 34.1%; in test [3] it was 45%; in [8] it was 45.3%; in [10] it was 39.7%; in test [11], 48%. Moreover, the Activity in test [5] was determined as 30.3%; in test [12], 27.6%.

On to `NCCCCC(N)C(=O)Nc1ccc(-n2cc(-c3ccc4[nH]c5ccccc5c4c3)nn2)cc1` (stereo not drawn), for which the ΔTm in test [15], in [16], in test [17], in test [18], in [19] and in test [20] was less than 5.5 °C in each case. Moreover, in test [21], the ΔTm is less than 5.5 °C.

Consider `Nc1ccc(-n2cc(-c3ccc4[nH]c5ccccc5c4c3)nn2)cc1`, for which the shift in melting temperature (ΔTm) in [15], in test [16], in test [17], in test [18], in test [19] and in test [20] was less than 5.5 °C throughout. Moreover, in test [21], the thermal shift (ΔTm) was less than 5.5 °C.

On to `CN(C)CCCn1cc(-c2ccc3[nH]c4ccccc4c3c2)nn1`, for which the ΔTm in test [15], in test [16], in test [17], in test [18], in test [19] and in test [20] was less than 5.5 °C throughout. Further, the ΔTm in [21] was less than 5.5 °C.

In the case of `NCCn1cc(-c2ccc3oc4ccccc4c3c2)nn1`, the thermal shift (ΔTm) in [15], in test [16], in test [17], in test [18], in [19] and in test [20] was less than 6 °C throughout. Moreover, the ΔTm in test [21] is less than 6 °C.

With `NCCCCC(N)C(=O)Nc1ccc(-n2cc(-c3ccc4oc5ccccc5c4c3)nn2)cc1` (stereo not drawn), the shift in melting temperature (ΔTm) in [15], in test [16], in test [17], in test [18], in test [19] and in test [20] was less than 6 °C in each case. In addition, in test [21], the ΔTm is less than 6 °C.

`Nc1ccc(-n2cc(-c3ccc4oc5ccccc5c4c3)nn2)cc1`: the ΔTm in [15], in test [16], in test [17], in test [18], in test [19] and in test [20] was less than 6 °C in each case. In addition, the ΔTm in [21] is less than 6 °C.

Consider `Nc1nc(CC(=O)Nc2nc(CC(=O)NCCCn3cc(-c4ccc5oc6ccccc6c5c4)nn3)cs2)cs1`, for which the shift in melting temperature (ΔTm) in test [15], in test [16], in test [17], in [18], in test [19] and in [20] was less than 6 °C throughout. Besides, the thermal shift (ΔTm) in test [21] was less than 6 °C.

For `Nc1nc(CC(=O)Nc2nc(CC(=O)NCCCn3cc(-c4ccc5[nH]c6ccccc6c5c4)nn3)cs2)cs1`, the ΔTm in test [15], in [16], in test [17], in test [18], in test [19] and in test [20] was less than 5.5 °C each time. Also, in test [21], the ΔTm is less than 5.5 °C.

Turning to `CN(C)CCCn1cc(-c2ccc3oc4ccccc4c3c2)nn1`, the ΔTm in [15], in [16], in test [17], in test [18], in [19] and in test [20] was less than 6 °C each time. Further, in test [21], the ΔTm was less than 6 °C.

With `NCCn1cc(-c2ccc3[nH]c4ccccc4c3c2)nn1`, the thermal shift (ΔTm) in test [15], in test [16], in test [17], in test [18], in test [19] and in test [20] was less than 5.5 °C each time. Moreover, in [21], the thermal shift (ΔTm) was less than 5.5 °C.

Regarding `O=C(Nc1ccc(-n2cc(-c3ccc4oc5ccccc5c4c3)nn2)cc1)C1CCCN1` (stereo not drawn), the ΔTm in test [15], in test [16], in [17], in test [18], in test [19] and in [20] was less than 6 °C in each case. In test [21], the ΔTm is less than 6 °C.

Turning to `O=C(Nc1ccc(-n2cc(-c3ccc4[nH]c5ccccc5c4c3)nn2)cc1)C1CCCN1` (stereo not drawn), the ΔTm in test [15], in [16], in test [17], in [18], in [19] and in [20] was less than 5.5 °C in each case. In addition, the ΔTm in [21] was less than 5.5 °C.
